Measured values taken from article PMC3277286 (Journal of Medicinal Chemistry, 2012).

What was measured:
[1] = target: T1, human ΔF508-CFTR (Homo sapiens, UniProt P13569, DEL508-508); format: cell-based; conditions: summary in text of corrector and potentiator assays in ΔF508-CFTR FRT cells
Outline: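 FRT cells coexpressing human ΔF508-CFTR and YFP-H148Q/I152L were grown 18–24 h at 37 °C, then rescued 18–24 h at 27 °C. After a PBS wash, they got 20 μM forskolin with test compound (0–50 μM final, eight concentrations) for 10 min. I⁻ influx was recorded over 2 s baseline plus 12 s after iodide addition, rate by exponential regression. Controls were DMSO and genistein. Runs were in triplicate; EC50/Vmax came from a 4-parameter logistic fit.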

[2] = target: T1, human ΔF508-CFTR; test: ΔF508-CFTR corrector activity, fluorescence plate-reader iodide influx assay; format: cell-based; conditions: summary in text of corrector and potentiator assays in ΔF508-CFTR FRT cells
Outline: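 FRT cells stably coexpressing human ΔF508-CFTR and YFP-H148Q/I152L were grown 24 h at 37 °C, then given test compound for 16–20 h at eight concentrations (maximum 25 μM). After a PBS wash, they got 20 μM forskolin plus 50 μM genistein for 20 min. Iodide influx was read as YFP quenching after Cl-to-I replacement (137 mM), fitted exponentially. Runs were in triplicate; EC50/Vmax came from a 4-parameter logistic fit.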

Row | Compound | Activity class from function studies (potentiator) [1] | Activity class from function studies (corrector / dual) [2]
1 | Cc1cc(C)c2cc(C#N)c(NCCCNC(=O)c3ccccn3)nc2c1 [CoPo 34, N-(3-(3-Cyano-5,7-dimethylquinolin-2-ylamino)propyl)picolinamide] | potentiator-only activity | 
2 | Cc1cc(C)c2cc(C#N)c(NCCNC(=O)c3cnccn3)nc2c1 [CoPo 22, N-(2-((3-Cyano-5,7-dimethylquinolin-2-yl)amino)ethyl)pyrazine-2-carboxamide] |  | corrector-only activity
3 | COc1ccccc1C(=O)NCCCNc1nc2cc(C)cc(C)c2cc1C#N [CoPo 31, N-(3-(3-Cyano-5,7-dimethylquinolin-2-ylamino)propyl)-2-methoxybenzamide] | potentiator-only activity | 

More lines, now with the values ahead:

Row | Activity class from function studies (potentiator) [1] | Activity class from function studies (corrector / dual) [2] | Compound
4 | potentiator-only activity |  | Cc1cc(C)c2cc(C#N)c(NCCNC(=O)c3ccccc3)nc2c1 [CoPo 19, N-(2-((3-Cyano-5,7-dimethylquinolin-2-yl)amino)ethyl)benzamide]
5 | potentiator-only activity |  | Cc1cc(C)c2cc(C#N)c(NCCNC(=O)c3ccccn3)nc2c1 [CoPo 16, N-(2-((3-Cyano-5,7-dimethylquinolin-2-yl)amino)ethyl)picolinamide]
